Paper PMC4714695 (Cancer Science, 2015)
“Also recorded” adds a separate entry of the source.

How the values were obtained:
[1] = test system: Japanese patients with acute myeloid leukemia; experiment: Phase I 3 + 3 dose escalation: dose-limiting toxicities and MTD; type: in vivo, human
Summary of the method: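 Open-label 3 + 3 escalation at 350, 400 and 450 mg (highest planned level), by 2-h IV infusion on days 1 and 15 of 28-day cycles; patients hospitalized in cycle 1. DLT: treatment-related CTCAE grade ≥3 non-hematologic AE in cycle 1. Exceptions: untreated nausea/vomiting, treatable grade 3 diarrhea, grade 3 febrile neutropenia or infection, lab abnormalities resolving within 5 days, grade 3 tumor lysis syndrome.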

[2] = test system: Japanese patients with acute myeloid leukemia; experiment: Adverse events graded by CTCAE version 3.0; type: in vivo, human; conditions: for Blood creatinine increased, all grades, patients / Decreased appetite, all grades, patients / Decreased appetite, grade 3, patients / Epistaxis, all grades, patients / Fatigue, all grades, patients / Febrile neutropenia, all grades, patients / Febrile neutropenia, grade 3, patients / Hyperuricemia, all grades, patients / Hypoalbuminemia, all grades, patients / Hypokalemia, all grades, patients / Hypokalemia, grade 3, patients / Infection, all grades, patients / Infection, grade 3, patients / Nausea, all grades, patients / Neutropenia, all grades, patients / Neutropenia, grade 4, patients / Pyrexia, all grades, patients / Sepsis, all grades, patients / Sepsis, grade 3, patients / Stomatitis, all grades, patients / Vomiting, all grades, patients / Rash, all grades, patients / Hypokalemia, grade 4, patients: irrespective of relationship
Summary of the method: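 Adults with relapsed/refractory or untreated AML unfit for standard induction, ECOG ≤2. Test compound given as a 2-h IV drip infusion on days 1 and 15 of 28-day cycles, at 350, 400 or 450 mg per administration. AEs from all cycles graded by CTCAE v3.0 and tabulated per dose cohort by MedDRA system organ class, preferred term and grade, with drug causality assigned. Safety cut-off 6 June 2014.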

[3] = test system: Japanese patients with acute myeloid leukemia; experiment: Electrocardiogram QTcF assessment; type: in vivo, human
PLK1 = conditions: cited from earlier work
PLK3 = conditions: compared with PLK1; cited from earlier work
[4] = 450 mg, day 29 (cycle 2, day 1)
[5] = all cohorts (N = 19), all grades
[6] = all cohorts (N = 19), all treatment cycles

## CC[C@@H]1C(=O)N(C)c2cnc(Nc3ccc(C(=O)N[C@H]4CC[C@H](N5CCN(CC6CC6)CC5)CC4)cc3OC)nc2N1C(C)C [Volasertib]
[1]; 350 mg cohort
  DLT in cycle 1: No DLT were reported
[1]; 400 mg cohort
  DLT in cycle 1: No DLT were reported
[1]; 450 mg cohort 3, 6 evaluable patients
  Patients with DLT in cycle 1: 1
[1]; 450 mg cohort 3, cycle 1
  DLT observed (type): grade 4 abnormal liver function test; also recorded: reversible grade 4 liver function test abnormality
[1]; 450 mg, reduced to 400 mg in cycle 2
  Day on which the patient was considered recovered from the DLT: 38 days
[1]; 450 mg, day 9 of cycle 1, reference 0.3–1.2 mg/dL
  Total bilirubin in the patient with DLT: 1.1 mg/dL
[1]; 450 mg, day 9 of cycle 1, reference 6–30 IU/L
  ALT in the patient with DLT: 116 IU/L
[1]; 450 mg, day 9 of cycle 1, reference 13–33 IU/L
  AST in the patient with DLT: 131 IU/L
[1]; 450 mg, day 11 of cycle 1
  ALT in the patient with DLT: 711 IU/L
  AST in the patient with DLT: 764 IU/L
  Total bilirubin in the patient with DLT: 2.6 mg/dL
[1]; 450 mg, day 16
  ALT in the patient with DLT: 450 IU/L
  AST in the patient with DLT: 156 IU/L
  Total bilirubin in the patient with DLT: 3.8 mg/dL
[1]; [4]
  ALT in the patient with DLT: 38 IU/L
  AST in the patient with DLT: 15 IU/L
  Total bilirubin in the patient with DLT: 1.0 mg/dL
[1]; intravenous 2-h infusion on days 1 and 15 of 28-day cycles
  Maximum tolerated dose (MTD): 450 mg
[2]; 350 mg (n = 7)
  Blood creatinine increased, all grades, patients: 1 n
  Decreased appetite, all grades, patients: 5 n
  Decreased appetite, grade 3, patients: 1 n
  Epistaxis, all grades, patients: 1 n
  Fatigue, all grades, patients: 1 n
  Febrile neutropenia, all grades, patients: 5 n
  Febrile neutropenia, grade 3, patients: 5 n
  Hyperuricemia, all grades, patients: 3 n
  Hypoalbuminemia, all grades, patients: 2 n
  Hypokalemia, all grades, patients: 3 n
  Hypokalemia, grade 3, patients: 1 n
  Infection, all grades, patients: 2 n
  Infection, grade 3, patients: 2 n
  Nausea, all grades, patients: 1 n
  Neutropenia, all grades, patients: 1 n
  Neutropenia, grade 4, patients: 1 n
  Pyrexia, all grades, patients: 2 n
  Sepsis, all grades, patients: 2 n
  Sepsis, grade 3, patients: 2 n
  Stomatitis, all grades, patients: 2 n
  Vomiting, all grades, patients: 1 n
[2]; 350 mg cohort 1, neutropenia and thrombocytopenia
  Patients reporting grade 4 AE: one of seven patients
[2]; 400 mg (n = 4)
  Blood creatinine increased, all grades, patients: 2 n
  Decreased appetite, all grades, patients: 1 n
  Epistaxis, all grades, patients: 2 n
  Fatigue, all grades, patients: 3 n
  Febrile neutropenia, all grades, patients: 3 n
  Febrile neutropenia, grade 3, patients: 3 n
  Nausea, all grades, patients: 2 n
  Neutropenia, all grades, patients: 1 n
  Neutropenia, grade 4, patients: 1 n
  Rash, all grades, patients: 4 n
  Sepsis, all grades, patients: 1 n
  Sepsis, grade 3, patients: 1 n
  Stomatitis, all grades, patients: 1 n
  Vomiting, all grades, patients: 1 n
[2]; 400 mg cohort 2, neutropenia and thrombocytopenia
  Patients reporting grade 4 AE: two of four patients
[2]; 450 mg (n = 8)
  Decreased appetite, all grades, patients: 2 n
  Decreased appetite, grade 3, patients: 2 n
  Epistaxis, all grades, patients: 2 n
  Fatigue, all grades, patients: 1 n
  Febrile neutropenia, all grades, patients: 7 n
  Febrile neutropenia, grade 3, patients: 6 n
  Hypoalbuminemia, all grades, patients: 1 n
  Hypokalemia, all grades, patients: 2 n
  Hypokalemia, grade 4, patients: 1 n
  Infection, all grades, patients: 1 n
  Nausea, all grades, patients: 4 n
  Neutropenia, all grades, patients: 1 n
  Neutropenia, grade 4, patients: 1 n
  Pyrexia, all grades, patients: 2 n
  Rash, all grades, patients: 3 n
  Sepsis, all grades, patients: 2 n
  Sepsis, grade 3, patients: 2 n
  Stomatitis, all grades, patients: 2 n
  Vomiting, all grades, patients: 2 n
[2]; 450 mg cohort 3, neutropenia, hypokalemia and abnormal liver function test
  Patients reporting grade 4 AE: three of eight patients
[2]; Total (N = 19)
  Blood creatinine increased, all grades, patients: 3 n
  Decreased appetite, all grades, patients: 8 n
  Decreased appetite, grade 3, patients: 3 n
  Epistaxis, all grades, patients: 5 n
  Fatigue, all grades, patients: 5 n
  Febrile neutropenia, all grades, patients: 15 n
  Febrile neutropenia, grade 3, patients: 14 n
  Hyperuricemia, all grades, patients: 3 n
  Hypoalbuminemia, all grades, patients: 3 n
  Hypokalemia, all grades, patients: 5 n
  Hypokalemia, grade 3, patients: 1 n
  Hypokalemia, grade 4, patients: 1 n
  Infection, all grades, patients: 3 n
  Infection, grade 3, patients: 2 n
  Nausea, all grades, patients: 7 n
  Neutropenia, all grades, patients: 3 n
  Neutropenia, grade 4, patients: 3 n
  Pyrexia, all grades, patients: 4 n
  Rash, all grades, patients: 7 n
  Sepsis, all grades, patients: 5 n
  Sepsis, grade 3, patients: 5 n
  Stomatitis, all grades, patients: 5 n
  Vomiting, all grades, patients: 4 n
[2]; [5]
  Decreased appetite, frequency: 42.1%
  Epistaxis, frequency: 26.3%
  Fatigue, frequency: 26.3%
  Febrile neutropenia, frequency: 78.9%
  Hypokalemia, frequency: 26.3%
  Nausea, frequency: 36.8%
  Pyrexia, frequency: 21.1%
  Rash, frequency: 36.8%
  Sepsis, frequency: 26.3%
  Stomatitis, frequency: 26.3%
  Vomiting, frequency: 21.1%
[2]; [6]
  Patients reporting CTCAE of grade ≥3: 94.7%
  Patients reporting at least one AE irrespective of cause: 19 patients
  Patients reporting at least one drug-related AE: 19 patients
[3]; 450 mg cohort 3 only
  Patients with >60 ms QTcF increase at end of infusion versus prior to infusion: two patients
[3]; all cohorts
  QTcF intervals >500 ms: No QTcF intervals >500 ms were reported
[3]; all dose cohorts
  Time of maximum increase in mean QTcF interval after start of infusion: 2 h
[3]; any cohort, during treatment
  Clinically relevant abnormalities in cardiologic assessment: No patients in any cohort developed clinically relevant abnormalities
[3]; post-dosing, all dose cohorts
  Time by which mean QTcF returned to near baseline: ≤ 24 h
PLK1
  Inhibition of PLK1: selectively inhibit
PLK3
  Inhibition of PLK3: to a lesser extent
